Laboratory results from ChEMBL document CHEMBL3860041, “Synthesis, biological evaluation and molecular modeling study of some new methoxylated 2-benzylthio-quinazoline-4(3H)-ones as nonclassical antifolates” (Bioorg Med Chem Lett, 2016).

Experiments:
[1] = Growth inhibition of human HT-29 cells at 10 uM after 48 hrs by SRB assay relative to control; assay type: functional; settings: HT-29, 48 h, read-out: GI
In short: (§1)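 NCI 60-cell-line panel, nine tumor subpanels; compounds tested at a single dose of 10 μM in the primary screen.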

[2] = Growth inhibition of human KM12 cells at 10 uM after 48 hrs by SRB assay relative to control; assay type: functional; settings: KM12, 48 h, read-out: GI; in short: as §1
[3] = Growth inhibition of human PC3 cells at 10 uM after 48 hrs by SRB assay relative to control; assay type: functional; settings: PC-3, 48 h, read-out: GI; in short: as §1
[4] = Growth inhibition of human Caki1 cells at 10 uM after 48 hrs by SRB assay relative to control; assay type: functional; settings: CAKI-1, 48 h, read-out: GI; in short: as §1
Cancer cell lines [5] = assay: Potency index, ratio of 5-fluorouracil GI50 to compound GI50 for human breast cancer cells; assay type: functional
In short: (§2)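 GI50 for each cell line came from NCI panel testing over a 5-log dose range, with 5-fluorouracil tested alongside as the reference drug. The index relates the 5-fluorouracil GI50 to the compound GI50 within each tumour subpanel.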

[6] = Growth inhibition of human breast cancer cells after 48 hrs by SRB assay; assay type: functional; settings: Cancer cell lines
In short: (§3)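 Follow-up NCI panel testing over a 5-log dose range for each cell line. GI50, TGI and LC50 were monitored, with 5-fluorouracil run as the positive control. Values are grouped by tumour subpanel.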

[7] = Growth inhibition of human HOP92 cells at 10 uM after 48 hrs by SRB assay relative to control; assay type: functional; settings: HOP-92, 48 h, read-out: GI; in short: as §1
Cancer cell lines [8] = assay: Potency index, ratio of 5-fluorouracil GI50 to compound GI50 for human colon cancer cells; assay type: functional; in short: as §2
[9] = Growth inhibition of human NCI-H522 cells at 10 uM after 48 hrs by SRB assay relative to control; assay type: functional; settings: NCI-H522, 48 h, read-out: GI; in short: as §1
[10] = Growth inhibition of human RPMI8226 cells at 10 uM after 48 hrs by SRB assay relative to control; assay type: functional; settings: RPMI-8226, 48 h, read-out: GI; in short: as §1
Cancer cell lines [11] = assay: Potency index, ratio of 5-fluorouracil GI50 to compound GI50 for human non-small cell lung cancer cells; assay type: functional; in short: as §2
[12] = Growth inhibition of human HCT15 cells at 10 uM after 48 hrs by SRB assay relative to control; assay type: functional; settings: HCT-15, 48 h, read-out: GI; in short: as §1
[13] = Growth inhibition of human HCC2998 cells at 10 uM after 48 hrs by SRB assay relative to control; assay type: functional; settings: HCC 2998, 48 h, read-out: GI; in short: as §1
[14] = Growth inhibition of human renal cancer cells after 48 hrs by SRB assay; assay type: functional; settings: Cancer cell lines; in short: as §3
[15] = Growth inhibition of human melanoma cells after 48 hrs by SRB assay; assay type: functional; settings: Melanoma cell; in short: as §3
[16] = Growth inhibition of human prostate cancer cells after 48 hrs by SRB assay; assay type: functional; settings: Cancer cell lines; in short: as §3
Cancer cell lines [17] = assay: Potency index, ratio of 5-fluorouracil GI50 to compound GI50 for human prostate cancer cells; assay type: functional; in short: as §2
[18] = Growth inhibition of human NCI-322M cells at 10 uM after 48 hrs by SRB assay relative to control; assay type: functional; settings: read-out: GI; in short: as §1
[19] = Growth inhibition of human SF539 cells at 10 uM after 48 hrs by SRB assay relative to control; assay type: functional; settings: SF-539, 48 h, read-out: GI; in short: as §1
[20] = Growth inhibition of human SW620 cells at 10 uM after 48 hrs by SRB assay relative to control; assay type: functional; settings: SW-620, 48 h, read-out: GI
In short: (§4)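 Primary screen across the full NCI 60 human tumour cell line panel, which covers nine tumour subpanels. A single dose of 10 μM was applied to each line, and growth was recorded for each cell line.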

[21] = Growth inhibition of human U251 cells at 10 uM after 48 hrs by SRB assay relative to control; assay type: functional; settings: U-251, 48 h, read-out: GI; in short: as §4
Dihydrofolate reductase = target: T1, Dihydrofolate reductase (Bos taurus, UniProt P00376); assay: Inhibition of bovine liver DHFR preincubated for 2 mins followed by addition of FH2 as substrate and NADPH
T1 sequence (P00376 whole entry): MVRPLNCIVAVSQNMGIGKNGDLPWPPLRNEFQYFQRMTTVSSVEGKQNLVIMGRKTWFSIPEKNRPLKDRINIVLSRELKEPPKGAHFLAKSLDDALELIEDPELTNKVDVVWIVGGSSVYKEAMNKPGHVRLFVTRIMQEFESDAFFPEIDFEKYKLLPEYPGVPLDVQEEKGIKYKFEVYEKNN

[22] = Growth inhibition of human SF295 cells at 10 uM after 48 hrs by SRB assay relative to control; assay type: functional; settings: SF-295, 48 h, read-out: GI; in short: as §1
Melanoma cell = assay: Potency index, ratio of 5-fluorouracil GI50 to compound GI50 for human melanoma cells; assay type: functional; in short: as §2
[23] = Growth inhibition of human SK-MEL-28 cells at 10 uM after 48 hrs by SRB assay relative to control; assay type: functional; settings: SK-MEL-28, 48 h, read-out: GI; in short: as §4
Cancer cell lines [24] = assay: Potency index, ratio of 5-fluorouracil GI50 to compound GI50 for human renal cancer cells; assay type: functional; in short: as §2
Cancer cell lines [25] = assay: Potency index, ratio of 5-fluorouracil GI50 to compound GI50 for human ovarian cancer cells; assay type: functional; in short: as §2
[26] = Growth inhibition of human OVCAR3 cells at 10 uM after 48 hrs by SRB assay relative to control; assay type: functional; settings: OVCAR-3, 48 h, read-out: GI; in short: as §1
[27] = Growth inhibition of human M14 cells at 10 uM after 48 hrs by SRB assay relative to control; assay type: functional; settings: M14, 48 h, read-out: GI; in short: as §1
[28] = Growth inhibition of human MDA-MB-231 cells at 10 uM after 48 hrs by SRB assay relative to control; assay type: functional; settings: MDA-MB-231, 48 h, read-out: GI; in short: as §1
[29] = Growth inhibition of human leukemia cells after 48 hrs by SRB assay; assay type: functional; settings: Leukemia cell; in short: as §3
[30] = Growth inhibition of human NCI-H460 cells at 10 uM after 48 hrs by SRB assay relative to control; assay type: functional; settings: NCI-H460, 48 h, read-out: GI; in short: as §1
[31] = Growth inhibition of human IGROV1 cells at 10 uM after 48 hrs by SRB assay relative to control; assay type: functional; settings: IGROV-1, 48 h, read-out: GI; in short: as §1
[32] = Growth inhibition of human MCF7 cells at 10 uM after 48 hrs by SRB assay relative to control; assay type: functional; settings: MCF7, 48 h, read-out: GI; in short: as §1
[33] = Growth inhibition of human UACC62 cells at 10 uM after 48 hrs by SRB assay relative to control; assay type: functional; settings: UACC-62, 48 h, read-out: GI; in short: as §4
[34] = Growth inhibition of human OVCAR8 cells at 10 uM after 48 hrs by SRB assay relative to control; assay type: functional; settings: OVCAR-8, 48 h, read-out: GI; in short: as §1

COc1ccccc1-n1c(SCc2cc(OC)c(OC)c(OC)c2)nc2ccc(Cl)cc2c1=O
inhibition of growth at 10 µM [1]: 92.3%
inhibition of growth at 10 µM [2]: 83.6%
inhibition of growth at 10 µM [3]: 80.4%
inhibition of growth at 10 µM [4]: 57.4%
RatioGI50 (Cancer cell lines [5]): 2 - 10
GI50 [6]: 3.5 µM
LC50 [6]: > 100 µM
TGI [6]: 84.8 µM
inhibition of growth at 10 µM [7]: 57.1%
RatioGI50 (Cancer cell lines [8]): 2 - 10
inhibition of growth at 10 µM [9]: < 10%
inhibition of growth at 10 µM [10]: 82.6%
RatioGI50 (Cancer cell lines [11]): 2 - 10
inhibition of growth at 10 µM [12]: 72.2%
inhibition of growth at 10 µM [13]: 43.2%
GI50 [14]: 10.6 µM
LC50 [14]: > 100 µM
TGI [14]: 93.5 µM
GI50 [15]: 4.2 µM
LC50 [15]: > 100 µM
TGI [15]: 91.7 µM
GI50 [16]: 5.9 µM
LC50 (concentration killing 50% of cells) [16]: > 100 µM
TGI [16]: > 100 µM
RatioGI50 (Cancer cell lines [17]): 2 - 10
inhibition of growth at 10 µM [18]: 44.9%
inhibition of growth at 10 µM [19]: 35.5%
inhibition of growth at 10 µM [20]: 83.2%
inhibition of growth at 10 µM [21]: 74.5%
IC50 (Dihydrofolate reductase): 0.1 µM
inhibition of growth at 10 µM [22]: 68.2%
RatioGI50 (Melanoma cell): 2 - 10
inhibition of growth at 10 µM [23]: 50.7%
RatioGI50 (Cancer cell lines [24]): 2 - 10
RatioGI50 (Cancer cell lines [25]): 2 - 10
inhibition of growth at 10 µM [26]: 99.5%
inhibition of growth at 10 µM [27]: 84.1%
inhibition of growth at 10 µM [28]: 44.3%
GI50 [29]: 2.4 µM
TGI [29]: 86.5 µM
CC50 ([29]; read-out: LC50 (the source's name)): > 100 µM
inhibition of growth at 10 µM [30]: 89.2%
inhibition of growth at 10 µM [31]: 52.3%
inhibition of growth at 10 µM [32]: 84.4%
inhibition of growth at 10 µM [33]: 65.7%
inhibition of growth at 10 µM [34]: 44.7%
